Laboratory results published in ChEMBL document CHEMBL3784930, “Design, synthesis and biological evaluation of N,N-3-phenyl-3-benzylaminopropanamide derivatives as novel cholesteryl ester transfer protein inhibitor” (Bioorg Med Chem, 2016).

tested on: Homo sapiens; assay: In vivo inhibition of CETP in human whole plasma at 120 mg for 14 days; type: functional, organism-based; details: 336 h

| Structure (SMILES) | IC50 [µM] |
| --- | --- |
| CCOC(=O)N1c2ccc(C(F)(F)F)cc2[C@@H](N(Cc2cc(C(F)(F)F)cc(C(F)(F)F)c2)C(=O)OC)C[C@H]1CC [TORCETRAPIB] | 0.05 |

tested on: Syrian golden hamster; assay: Antidyslipidemic activity in high cholesterol/lipid diet fed golden syrian hamster assessed as reduction in LDL-cholesterol levels at 30 mg/kg/day, po administered for 2 weeks relative to control; type: functional, Mesocricetus auratus; set-up: scale not given: the % may be the effect or the level left; details: not given
How it was run: (§1)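 Male Golden Syrian hamsters (8 weeks old, 120-130 g) were randomized by weight into control and treated groups (n = 6). Dyslipidemia was induced with a high cholesterol and lipid diet for 5 weeks. Dosing was oral at 30 mg/kg/day for two weeks in ethanol/cremophor/saline 5:5:90. Blood was drawn from the orbit, and serum lipid levels were compared with controls.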

| Structure (SMILES) | Activity [%] |
| --- | --- |
| CCOC(=O)c1ccc(N2CCN(C(=O)CCN(Cc3ccc(F)cc3)c3cccc(Oc4ccccc4)c3)CC2)cc1 | 24.6 |

tested on: Syrian golden hamster; assay: Antidyslipidemic activity in high cholesterol/lipid diet fed golden syrian hamster assessed as increase in HDL-cholesterol levels at 30 mg/kg/day, po administered for 2 weeks relative to control; type: functional, Mesocricetus auratus; details: not given; how it was run: as §1

| Structure (SMILES) | Activity [%] |
| --- | --- |
| CCOC(=O)c1ccc(N2CCN(C(=O)CCN(Cc3ccc(F)cc3)c3cccc(Oc4ccccc4)c3)CC2)cc1 | 21.7 |

target: Cholesteryl ester transfer protein (Homo sapiens) (UniProt P11597); assay: Inhibition of recombinant CETP by BODIPY-CE fluorescence assay; details: not given

| Structure (SMILES) | IC50 [µM] |
| --- | --- |
| COc1ccc(C(CC(=O)c2ccccc2)Nc2ccc(Cl)cc2)cc1OC (configuration not stated) | 8.06 |

organism: Homo sapiens; assay: Reduction in LDL-cholestrol levels in mild dyslipidemia patient at 5 to 10 mg; type: functional; set-up: scale not given: the % may be the effect or the level left; details: not given

| Structure (SMILES) | Activity [%] |
| --- | --- |
| CCOC(=O)N1c2ccc(C(F)(F)F)cc2[C@@H](N(Cc2cc(C(F)(F)F)cc(C(F)(F)F)c2)c2ncc(OCCCC(=O)O)cn2)C[C@H]1CC [OBICETRAPIB] | 45.3 |

target: T1, Cholesteryl ester transfer protein (Homo sapiens, UniProt P11597); assay: Inhibition of full-length human recombinant CETP expressed in CHO cells by BODIPY-CE fluorescence assay; type: cell-based; details: not given
T1 sequence (P11597 whole entry): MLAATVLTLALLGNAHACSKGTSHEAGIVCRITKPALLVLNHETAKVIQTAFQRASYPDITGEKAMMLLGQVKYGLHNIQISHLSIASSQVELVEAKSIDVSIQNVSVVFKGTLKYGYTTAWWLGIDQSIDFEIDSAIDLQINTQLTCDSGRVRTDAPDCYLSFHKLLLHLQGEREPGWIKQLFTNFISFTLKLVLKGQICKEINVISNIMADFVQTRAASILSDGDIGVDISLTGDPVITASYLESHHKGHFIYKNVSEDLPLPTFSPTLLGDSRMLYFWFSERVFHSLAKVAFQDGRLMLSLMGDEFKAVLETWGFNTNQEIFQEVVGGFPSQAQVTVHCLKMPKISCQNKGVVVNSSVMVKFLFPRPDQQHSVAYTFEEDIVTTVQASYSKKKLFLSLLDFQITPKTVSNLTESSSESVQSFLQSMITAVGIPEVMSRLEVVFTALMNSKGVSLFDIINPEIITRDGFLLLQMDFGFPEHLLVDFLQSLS

| Structure (SMILES) | IC50 [µM] |
| --- | --- |
| CC(C)(C)NC(=O)CCN(Cc1ccc(F)cc1)c1ccc(Cl)c(Cl)c1 | 29.6 |
| COc1ccc(N2CCN(C(=O)CCN(Cc3ccc(F)cc3)c3cccc(-c4ccccc4)c3)CC2)cc1 | 7.3 |
| O=C(CCN(Cc1ccc(F)cc1)c1cccc(-c2ccccc2)c1)N1CCN(c2ccccc2)CC1 | 11.3 |
| CCc1cc(N(CCC(=O)N2CCN(c3ccccc3)CC2)Cc2ccc(F)cc2)ccc1Cl | 19.5 |
| CCOC(=O)c1ccc(N2CCN(C(=O)CCN(Cc3ccc(F)cc3)c3cccc(-c4ccccc4)c3)CC2)cc1 | 3.1 |
| COc1ccc(N2CCN(C(=O)CCN(Cc3ccc(F)cc3)c3cccc(Oc4ccccc4)c3)CC2)cc1 | 2.8 |
| O=C(CCN(Cc1ccc(F)cc1)c1ccc(Cl)c(Cl)c1)NC1CCCCC1 | 10.7 |
| O=C(CCN(Cc1ccc(F)cc1)c1ccc(Cl)c(Cl)c1)N1CCN(c2ccccc2)CC1 | 5.2 |
| CCOC(=O)c1ccc(N2CCN(C(=O)CCN(Cc3ccc(F)cc3)c3ccc(Cl)c(Cl)c3)CC2)cc1 | 2.8 |
| O=C(CCN(Cc1ccc(F)cc1)c1ccc(Cl)c(C(F)(F)F)c1)N1CCN(c2ccccc2)CC1 | 37.8 |
| CCCCN(CC1CC1)C(=O)CCN(Cc1ccc(F)cc1)c1ccc(Cl)c(Cl)c1 | > 50 |
| O=C(CCN(Cc1ccc(F)cc1)c1ccc(Cl)c(Cl)c1)NC1CC1 | > 50 |
| O=C(CCN(Cc1ccc(F)cc1)c1ccc(Cl)c(Cl)c1)N1CCOCC1 | 14.2 |
| Cc1cc(N(CCC(=O)N2CCN(c3ccccc3)CC2)Cc2ccc(F)cc2)ccc1Br | 13.9 |
| COc1ccc(N2CCN(C(=O)CCN(Cc3ccc(F)cc3)c3ccc(Cl)c(Cl)c3)CC2)cc1 | 3.5 |
| O=C(CCN(Cc1ccc(F)cc1)c1ccc(Cl)c(Cl)c1)N1CCN(c2ncccn2)CC1 | 11.8 |

organism: Homo sapiens; assay: Increase in HDL-cholestrol levels in mild dyslipidemia patient at 10 mg; type: functional; details: not given

| Structure (SMILES) | Activity [%] |
| --- | --- |
| CCOC(=O)N1c2ccc(C(F)(F)F)cc2[C@@H](N(Cc2cc(C(F)(F)F)cc(C(F)(F)F)c2)c2ncc(OCCCC(=O)O)cn2)C[C@H]1CC [OBICETRAPIB] | 179.1 |
